Experiment [1] in a line: LDL oxidation at 300 uM by ELISA. (In an ELISA, binding on a coated surface is turned into a signal by an enzyme label.)
The target of the next experiment is T1, Myeloperoxidase (Homo sapiens, UniProt P05164).
T1 sequence (P05164 whole entry): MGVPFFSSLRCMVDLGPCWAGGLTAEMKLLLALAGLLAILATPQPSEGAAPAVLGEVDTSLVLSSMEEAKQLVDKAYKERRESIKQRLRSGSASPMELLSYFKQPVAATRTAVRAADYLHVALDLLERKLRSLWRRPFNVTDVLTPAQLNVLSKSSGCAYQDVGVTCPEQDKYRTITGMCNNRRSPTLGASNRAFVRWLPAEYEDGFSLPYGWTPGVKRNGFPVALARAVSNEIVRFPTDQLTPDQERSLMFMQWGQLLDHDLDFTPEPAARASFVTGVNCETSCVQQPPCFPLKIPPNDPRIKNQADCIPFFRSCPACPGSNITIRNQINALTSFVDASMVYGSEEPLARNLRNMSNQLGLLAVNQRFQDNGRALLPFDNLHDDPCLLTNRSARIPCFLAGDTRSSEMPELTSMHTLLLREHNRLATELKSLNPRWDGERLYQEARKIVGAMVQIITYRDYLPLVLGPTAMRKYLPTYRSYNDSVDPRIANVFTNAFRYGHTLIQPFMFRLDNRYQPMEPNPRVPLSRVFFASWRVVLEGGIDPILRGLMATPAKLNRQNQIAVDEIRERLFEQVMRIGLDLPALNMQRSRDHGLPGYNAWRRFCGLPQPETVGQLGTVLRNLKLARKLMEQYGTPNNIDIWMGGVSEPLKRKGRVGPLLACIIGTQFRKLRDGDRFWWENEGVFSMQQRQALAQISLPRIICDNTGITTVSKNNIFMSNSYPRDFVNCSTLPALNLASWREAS
Nature of the experiment: Inhibition of chlorinating activity of recombinant myeloperoxidase by taurine assay. Type of experiment: single protein format. The method in brief: (§1)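 Recombinant MPO (~25 nM) in pH 7.4 phosphate (10 mM)/NaCl 300 mM with taurine (15 mM) and compound (0–20 μM) at 37 °C; started with H2O2 (100 μM), stopped after 5 min with catalase. Taurine chloramine measured with TNB. No inhibitor = 0%, no H2O2 = 100%. At least 3 determinations. IC50 from three-parameter sigmoid fit.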

Experiment [2] can be described thus: Hypochlorous acid scavenging activity at 0.5 uM by taurine assay. Type of experiment: functional. Put shortly: (§2)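 No enzyme; HOCl (60 μM) added to pH 7.4 phosphate buffer (10 mM phosphate/300 mM NaCl) with taurine (15 mM) and compound (0.5, 1, 2, 4 μM) at 37 °C. Catalase added after 5 min. Taurine chloramine quantified with 0.45 mM TNB.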
Experiment [3] addresses T2, Myeloperoxidase (Homo sapiens) (UniProt P05164).
T2 sequence (whole entry): T1 sequence (P05164 whole entry)
The experiment can be described thus: Inhibition of chlorinating activity of recombinant myeloperoxidase at 1 uM by taurine assay. Put shortly:
as §1

A short description of experiment [4]: Hypochlorous acid scavenging activity at 4 uM by taurine assay. Format: functional. The method in brief: as §2
For experiment [5], the target named is T2, Myeloperoxidase (Homo sapiens). The experiment can be described thus: Inhibition of chlorinating activity of recombinant myeloperoxidase at 4 uM by taurine assay. Put shortly: as §1
The nature of experiment [6]: Hypochlorous acid scavenging activity at 1 uM by taurine assay. Type of experiment: functional. The method in brief:
as §2

In experiment [7] the target is T2, Myeloperoxidase (Homo sapiens). Nature of the experiment: Inhibition of chlorinating activity of recombinant myeloperoxidase at 2 uM by taurine assay. The method in brief:
as §1

The target is the same in experiment [8]. The experiment can be described thus: Inhibition of chlorinating activity of recombinant myeloperoxidase at 0.5 uM by taurine assay. Put shortly:
as §1

Experiment [9] in a line: Hypochlorous acid scavenging activity at 2 uM by taurine assay. Format: functional. Put shortly: as §2
Experiment [10] is described as follows: LDL oxidation at 15 uM by ELISA.
Experiment [11] can be described thus: LDL oxidation at 5 uM by ELISA.
Experiment [12] is described as follows: LDL oxidation at 30 uM by ELISA.

For orientation: IC50 means the concentration that gives 50% inhibition. The inhibition is the drop in the measured response relative to a control, in per cent. With `O=C(O)c1cc(F)ccc1Nc1cccc(C(F)(F)F)c1`, the level, % of control in experiment [1] is 9%. The IC50 at Myeloperoxidase is 1.8 µM. In addition, the Activity was 3.3% in [2], 3% in experiment [4], 2% in experiment [6] and 1.9% in experiment [9]. Further, the inhibition in [3] came to 49%; in experiment [5], 76%; in experiment [7], 63%; in experiment [8], 37%.

Take `O=C(CCCO)Nc1ccc(C(=O)O)c(Nc2cccc(C(F)(F)F)c2)c1`: on Myeloperoxidase, the IC50 was over 100 µM. Moreover, the Activity in [2] was 0%; in [4], 1%; in experiment [6] it was 0%; in [9] it was -1%. Also, the inhibition stood at 12% in [3], 20% in experiment [5], 12.2% in experiment [7] and 8.5% in experiment [8].

As to `O=C(O)c1cc(Cl)ccc1Nc1cccc(C(F)(F)F)c1`, the level, % of control in experiment [1] stood at 112%. For the same compound, the IC50 on Myeloperoxidase was found to be 1.6 µM. Besides, the Activity was found to be 1% in [2], 1% in [4], 0.4% in experiment [6] and 2% in [9]. Also, the inhibition worked out at 42% in experiment [3], 74% in experiment [5], 57% in [7] and 29% in experiment [8].

Turning to `O=C(O)/C=C/C(=O)Nc1ccc(C(=O)O)c(Nc2cccc(C(F)(F)F)c2)c1`, the IC50 on Myeloperoxidase is over 100 µM. Further, the Activity was -1% in experiment [2], 2% in [4], -1% in experiment [6] and 0% in experiment [9]. Besides, the inhibition in experiment [3] came to 0.6%; in experiment [5], 0.3%; in experiment [7], 0.1%; in experiment [8], 0.3%.

For the compound `O=C(O)c1cccc(Nc2cccc(C(F)(F)F)c2)c1C(=O)O`, the IC50 on Myeloperoxidase is over 100 µM.

As to `O=C(O)c1ccc([N+](=O)[O-])cc1Nc1cccc(C(F)(F)F)c1`, the level, % of control in experiment [1] turned out to be 16%; in experiment [10], 143%; in experiment [11], 121%; in experiment [12] it was 135%. The IC50 at Myeloperoxidase was determined as 5 µM. For the same compound, the Activity was determined as 0% in experiment [2], 2% in experiment [4], 0% in [6] and 1% in experiment [9]. Moreover, the inhibition was determined as 29% in [3], 55% in experiment [5], 43% in [7] and 29% in experiment [8].

Consider `CC(=O)Nc1ccc(C(=O)O)c(Nc2cccc(C(F)(F)F)c2)c1`, for which the level, % of control came to 29% in [1], 86% in experiment [10], 122% in [11] and 61% in [12]. In addition, the IC50 on Myeloperoxidase turned out to be 14 µM. Moreover, the Activity in experiment [2] amounted to 1%; in experiment [4] it was 1%; in experiment [6], 2%; in [9], 2%. Moreover, the inhibition in experiment [3] is 24%; in [5] it was 42%; in experiment [7], 33%; in [8], 12%.

With `Nc1ccc(C(=O)O)c(Nc2cccc(C(F)(F)F)c2)c1`, the level, % of control in [1] came out at 29%; in [10] it was 70%; in [11], 79%; in experiment [12], 56%. Also, the Activity in [2] was 1%; in [4], 3%; in experiment [6], 2%; in [9], 2%.

`O=C(O)c1cc(Br)ccc1Nc1cccc(C(F)(F)F)c1`: in experiment [1], the level, % of control came to 29%. The IC50 at Myeloperoxidase amounted to 1.8 µM. Also, the Activity in experiment [2] came to 3%; in [4], 4.9%; in experiment [6], 2%; in [9], 3%. The inhibition in [3] was determined as 51%; in experiment [5], 79%; in experiment [7], 65%; in experiment [8], 36%.

With `O=C(O)c1ccccc1Nc1cccc(C(F)(F)F)c1` [FLUFENAMIC ACID], the level, % of control in [1] amounted to 10%; in [10], 82%; in [11], 97%; in experiment [12] it was 23%. Further, the IC50 at Myeloperoxidase was 1.8 µM. Moreover, the Activity in [2] is 2%; in experiment [4], 1.7%; in [6], 1.1%; in experiment [9], 1.6%. The inhibition in experiment [3] worked out at 40%; in experiment [5], 64%; in experiment [7], 52%; in experiment [8], 25%.

As for `NCCCC(=O)Nc1ccc(C(=O)O)c(Nc2cccc(C(F)(F)F)c2)c1`, the IC50 on Myeloperoxidase worked out at 5.5 µM. In addition, the Activity in experiment [2] worked out at 1%; in experiment [4], 1%; in [6], 2%; in experiment [9], 2%. Also, the inhibition is 21% in experiment [3], 49% in experiment [5], 35% in experiment [7] and 12% in [8].

Turning to `O=C(O)c1cc(O)ccc1Nc1cccc(C(F)(F)F)c1`, the level, % of control in [1] turned out to be 53%. The Activity in experiment [2] turned out to be 2%; in experiment [4], 2%; in [6] it was 2%; in experiment [9], 2.5%.

With `O=C(Nc1ccc(C(=O)O)c(Nc2cccc(C(F)(F)F)c2)c1)c1ccccc1`, the IC50 at Myeloperoxidase came to 58 µM. Besides, the Activity is 1% in experiment [2], 2% in [4], 0% in experiment [6] and 0% in experiment [9]. Also, the inhibition in [3] came out at 15%; in [5], 35%; in experiment [7], 25%; in experiment [8] it was 11%.

(Values after ChEMBL document CHEMBL1141613, “Conception of myeloperoxidase inhibitors derived from flufenamic acid by computational docking and structure modification” (Bioorg Med Chem, 2008).)
